Test results reported in ChEMBL document CHEMBL4138189, “Role of the Benzodioxole Group in the Interactions between the Natural Alkaloids Chelerythrine and Coptisine and the Human Telomeric G-Quadruplex DNA. A Multiapproach Investigation” (J Nat Prod, 2017).
Active and inactive are the calls of the source. The rule behind the calls is not given here.

Experiments:
Quadruplex DNA [1] = assay: Binding affinity to wild-type telomeric 22 H2 G-quadruplex DNA (unknown origin) assessed as increase in positive cotton effect at 295 nm at 40 to 80 uM in presence of KCl by electronic circular dichorism spectra analysis; format: nucleic-acid assay
Outline: (§1)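 DNA annealed at 4 μM (strand concentration) in 10 mM Tris, 50 mM KCl, pH 7.5, with or without 40% MPD. ECD spectra were read at 230–350 nm in a 10 mm cell under Peltier temperature control, without ligand and with increasing ligand (0–80 μM). Cotton effects were converted to mean residue ellipticity.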

Quadruplex DNA [2] = assay: Binding affinity to telomeric 22 H1 G-quadruplex DNA (unknown origin) assessed as increase in positive cotton effect at 295 nm at 40 to 80 uM by electronic circular dichorism spectra analysis; format: nucleic-acid assay; outline: as §1
Calf thymus DNA [3] = assay: Binding affinity to calf thymus DNA in presence of KCl by UV-spectra analysis; format: nucleic-acid assay; settings: Bos taurus
Quadruplex DNA [4] = assay: Stabilization of 5'Dabcyl/3'FAM labeled human telomeric sequence G-quadruplex DNA assessed as change in melting temperature up to 30 uM in presence of KCl by fluorescence assay; format: nucleic-acid assay
Outline: (§2)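 Labelled telomeric DNA, 0.25 μM strand, in 10 mM LiOH, pH 7.5 (H3PO4), 50 mM KCl, with increasing ligand. Samples were heated and cooled over 25–95 °C at 0.1 °C/s, held 5 min at 30 °C, then heated to 95 °C at 1 °C/min. Fluorescence excited at 488 nm, read at 520 nm. Tm from first derivative of melting profile; at least triplicate, errors ±0.3 °C.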

Quadruplex DNA [5] = assay: Stabilization of 5'Dabcyl/3'FAM labeled human telomeric sequence G-quadruplex DNA assessed as change in melting temperature at 5 uM in presence of KCl by fluorescence assay; format: nucleic-acid assay; outline: as §2
Calf thymus DNA [6] = assay: Stabilization of calf thymus DNA assessed as change in melting temperature at 5 uM by fluorescence assay; format: nucleic-acid assay; settings: Bos taurus
[7] = Selectivity ratio of EC50 for displacement of thiazole orange from wild-type telomeric 22 H2 G-quadruplex DNA (unknown origin) to EC50 for displacement of thiazole orange from telomeric 22 H1 G-quadruplex DNA (unknown origin)
Outline: (§3)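 Target DNA (0.62 μM) was mixed with thiazole orange (1.24 μM) in 10 mM Tris, 50 mM KCl, pH 7.5, at 25 °C and titrated with compound. Fluorescence was excited at 501 nm and read at 520–680 nm. Displacement = 100 − (F/F0 × 100); EC50 was taken from displacement versus concentration. Each titration was run at least in triplicate.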

Quadruplex DNA [8] = assay: Binding affinity to telomeric 12 G-quadruplex DNA (unknown origin) assessed as increase in cotton effect amplitude up to 10 fold excess DNA concentration in presence of MPD by electronic circular dichorism spectra analysis; format: nucleic-acid assay
Quadruplex DNA [9] = assay: Binding affinity to telomeric 22 H1 G-quadruplex DNA (unknown origin) assessed as decrease in positive cotton effect at 260 nm at 40 to 80 uM by electronic circular dichorism spectra analysis; format: nucleic-acid assay; outline: as §1
Quadruplex DNA [10] = assay: Binding affinity to wild-type telomeric 22 H2 G-quadruplex DNA (unknown origin) assessed as decrease in positive cotton effect at 260 nm at 40 to 80 uM in presence of KCl by electronic circular dichorism spectra analysis; format: nucleic-acid assay; outline: as §1
Quadruplex DNA [11] = assay: Displacement of thiazole orange from wild-type telomeric 22 H2 G-quadruplex DNA (unknown origin) in presence of KCl by fluorescent intercalator displacement assay; format: nucleic-acid assay; outline: as §3
Quadruplex DNA [12] = assay: Displacement of thiazole orange from telomeric 22 H1 G-quadruplex DNA (unknown origin) in presence of KCl by fluorescent intercalator displacement assay; format: nucleic-acid assay; outline: as §3
Calf thymus DNA [13] = assay: Binding affinity to calf thymus DNA up to 80 uM in presence of KCl by electronic circular dichorism spectra analysis; format: nucleic-acid assay; settings: Bos taurus; outline: as §1

SMILES | Activity (Quadruplex DNA [1]) | Activity (Quadruplex DNA [2]) | Activity (Calf thymus DNA [3]) | Activity (Quadruplex DNA [4]) | Activity (Quadruplex DNA [5]) | Activity (Calf thymus DNA [6]) | Ratio EC50 [7] | Activity (Quadruplex DNA [8]) | Activity (Quadruplex DNA [9]) | Activity (Quadruplex DNA [10]) | EC50 (Quadruplex DNA [11]) | EC50 (Quadruplex DNA [12]) | Activity (Calf thymus DNA [13])
c1c2c(cc3c1OCO3)-c1cc3ccc4c(c3c[n+]1CC2)OCO4 [COPTISINE] | Active | Active | Active | Active | Active | inactive | 2 | Active | Active | Active | 5.93 µM | 12 µM | Active
COc1ccc2c(c[n+](C)c3c4cc5c(cc4ccc23)OCO5)c1OC [CHELERYTHRINE] | Active | Active | Active | Active | Active | inactive | 0.7 |  | Active | Active | 3.75 µM | 2.59 µM | Active
